Assay results: paper PMC3974318 (Memórias do Instituto Oswaldo Cruz, 2013)
“Also recorded” adds a separate entry of the source.

Columns and labels:
[1] = tested on: axenic amastigote forms of L. amazonensis; assay: Mitochondrial membrane potential by rhodamine 123, flow cytometry; assay type: cell-based, Leishmania amazonensis; conditions: 3 h, 32 °C, untreated cells 93.7%
[2] = tested on: axenic amastigotes of Leishmania amazonensis; assay: Cell viability by propidium iodide staining, flow cytometry; assay type: cell-based
[3] = tested on: Erythrocytes; assay: Cytotoxic activity: haemolysis of erythrocytes; assay type: cell-based, Human; conditions: for toxicity to mammalian erythrocytes (lysis), in words: 3 h, 37 °C
How it was run: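 Blood from healthy human donors was defibrinated and washed in glycosylated saline. A 3% erythrocyte suspension in glycosylated saline was incubated with a range of test compound concentrations for 3 h at 37 °C. Supernatant absorbance at 550 nm was compared with 1% Triton X-100-treated wells to give percent haemolysis.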

[4] = tested on: intracellular trypanosomes; conditions: ref Izumi et al. 2012; cited from earlier work
[5] = tested on: T. cruzi epimastigotes; conditions: extracellular replicative form; ref Izumi et al. (2012); cited from earlier work
[6] = tested on: promastigote forms of Leishmania amazonensis; assay: Ultrastructural analysis by SEM and TEM; assay type: cell-based; conditions: 2.5 µg/mL, 72 h
[7] = 100 µg/mL, 3 h, 32 °C, negative control 11.4%

Row | SMILES | Rh123 upper right gated population percentage ([1]; 100 µg/mL) [%] | PI-positive events, upper left quadrant gated percentage [2, 7] [%] | toxicity to mammalian erythrocytes (lysis), in words [3] | also measured
1 | C=C1CC[C@@H]2[C@](C)(CCC[C@]2(C)C(=O)O)[C@H]1CC/C(C)=C/C(=O)O [Agathic acid, labd-8(20)-13-dien-15,19-dioic acid] | 27.5 | 63.4 | – | –
2 | C[C@@H]1[C@H](O)[C@@H](C)/C=C/C=C/C=C/C=C/C=C/C=C/C=C/[C@H](O[C@@H]2O[C@H](C)[C@@H](O)[C@H](N)[C@@H]2O)C[C@@H]2O[C@](O)(C[C@@H](O)C[C@@H](O)[C@H](O)CC[C@@H](O)C[C@@H](O)CC(=O)O[C@H]1C)C[C@H](O)[C@H]2C(=O)O [Amphotericin B, reference compound] | – | – | – | PI-positive events, upper left quadrant gated percentage ([2]; positive control, concentration not given): 75.9%
3 | N#CC(C#N)=NNc1cccc(Cl)c1 [CCCP, carbonyl cyanide m-chlorophenylhydrazone, reference compound] | – | – | – | Rh123 upper right gated population percentage ([1]; 200 µM): 53.1%
4 | C=C1CC[C@H]2C(C)(C)[C@@H](O)CC[C@]2(C)[C@H]1CC/C(C)=C/C(=O)O [Hydroxycopalic acid, 3β-hydroxylabda-8(20),13-dien-15-oic acid] | – | – | more toxic | inhibition of 50% against intracellular trypanosomes [4]: 0.6 µg/mL; ultrastructural changes in epimastigotes [5]: organelle disorganisation and membranous vacuole formation; ultrastructural changes (TEM) [6]: swollen mitochondria with the appearance of concentric membrane structures inside the organelle
5 | C=C1C[C@@]23CC[C@H]4[C@@](C)(CCC[C@@]4(C)C(=O)O)[C@@H]2CC[C@@H]1C3 [Kaurenoic acid, kaur-16-ene-18-oic acid] | 24.4 | 60.8 | more toxic | selectivity index (SI) ([3]; figures fit CC50/IC50 promastigote): 5
6 | C=C1CC[C@@H]2C(C)(C)CCC[C@@]2(C)[C@@H]1CC/C(C)=C/C(=O)OC [Methyl copalate, methyl labd-8(20),13-dien-15-oate] | – | – | – | inhibition of 50% against intracellular trypanosomes [4]: 0.8 µg/mL
7 | C=C1CC[C@@H]2[C@](C)(CCC[C@@]2(C)C(=O)O)[C@H]1CC[C@H](C)CC(=O)O [Pinifolic acid, labd-8(20)-ene-15,18-dioic acid] | 32.4 | 68.4 | did not cause lysis except at the maximum concentration tested | toxicity to mammalian erythrocytes (lysis), in words ([3]; listed as pinifolic acid): no toxicity was observed, except at the maximum concentration tested
8 | C=C1CC[C@@H]2[C@](C)(CCC[C@@]2(C)C(=O)O)[C@H]1CCc1ccoc1 [Polyaltic acid, 15,16-epoxylabda-8(20),13(16),14-trien-19-oic acid] | – | – | did not cause lysis except at the maximum concentration tested; also recorded: no toxicity was observed, except at the maximum concentration tested | –
